According to ChEMBL document CHEMBL2163277, “The selectivity of austocystin D arises from cell-line-specific drug activation by cytochrome P450 enzymes” (J Nat Prod, 2011):
Active and inactive are the calls of the source. The calls are words filed in the database; no cut-off is given here.

What was measured:
MCF7 [1] = assay: Growth inhibition of human MCF7 cells at up to 10 uM after 72 hrs by celltiter-blue viability assay; format: functional, cell-based
MCF7 [2] = assay: Induction of DNA damage in human MCF7 cells assessed as H2AX phosphorylation up to 10 uM after 4 hrs by Western blot analysis; format: functional, cell-based
In short: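 In-cell Western: MCF7 at 10 000 cells/well, dosed 24 h later with 3-fold serial dilutions (final DMSO 0.1%); 4 h at 37 °C, paraformaldehyde fixation, anti-phospho-H2AX Ser139 with IR800 secondary, DRAQ5 for normalization (800/700 nm ratio); duplicate or triplicate wells, scaled to 0.1% DMSO (0%) and 10 μM etoposide (100%); nonlinear curve fit.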

HCT-15 [3] = assay: Induction of DNA damage in human HCT15 cells assessed as H2AX phosphorylation after 4 hrs by Western blot analysis; format: functional, cell-based
In short: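 HCT-15 cells at 10 000/well, dosed 4 h at 37 °C, 0.1% DMSO final. In-cell Western with anti-phospho-H2AX (Ser139) and DRAQ5. 800/700 nm ratio normalized to 0.1% DMSO (0%) and 10 μM etoposide (100%). Curve fit by nonlinear regression.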

HCT-15 [4] = assay: Cytotoxicity against MDR1 expressing human HCT15 cells; format: functional, cell-based
In short: (§1)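 Cells (HUVEC from Lonza, others from ATCC) seeded at 2500–10 000 cells/well 24 h before dosing. 3-fold serial dilutions in DMSO, 0.1% DMSO final. Cell-Titer Blue read at 0 h and 72 h.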

MCF7 [5] = assay: Growth inhibition of human MCF7 cells after 72 hrs by celltiter-blue viability assay; format: functional; in short: as §1
[6] = Growth inhibition of human MCF10A cells after 72 hrs by celltiter-blue viability assay; format: cell-based, MCF-10A; in short: as §1
[7] = Growth inhibition of human U87 cells after 72 hrs by celltiter-blue viability assay; format: functional, U-87MG ATCC; conditions: U-87 MG; in short: as §1
SR = assay: Growth inhibition of human SR cells after 72 hrs by celltiter-blue viability assay; format: functional; in short: as §1
HeLa [8] = assay: Growth inhibition of human HeLa cells after 72 hrs by celltiter-blue viability assay; format: functional; in short: as §1
A549 = assay: Growth inhibition of human A549 cells after 72 hrs by celltiter-blue viability assay; format: functional; conditions: A549, 72 h; in short: as §1
[9] = Growth inhibition of HUVEC after 72 hrs by celltiter-blue viability assay; format: cell-based; conditions: human; in short: as §1
[10] = biological target: ATP-dependent translocase ABCB1 (Homo sapiens, UniProt P08183); assay: Inhibition of MDR1 in human HCT15 cells assessed as calcein-AM efflux at 10 uM by fluorescence assay; format: cell-based; conditions: hct-15, 10 µM
MDA-MB-231 = assay: Growth inhibition of human MDA-MB-231 cells after 72 hrs by celltiter-blue viability assay; format: functional; conditions: MDA-MB-231, 72 h; in short: as §1
PC-3 = assay: Growth inhibition of human PC3 cells after 72 hrs by celltiter-blue viability assay; format: functional; conditions: PC-3, 72 h; in short: as §1
SW-620 [11] = assay: Growth inhibition of human SW620 cells after 72 hrs by celltiter-blue viability assay; format: functional; conditions: SW-620, 72 h; in short: as §1
HCT-15 [12] = assay: Growth inhibition of human HCT15 cells after 72 hrs by celltiter-blue viability assay; format: functional; conditions: HCT-15, 72 h; in short: as §1
[13] = Growth inhibition of human MES-SA cells after 72 hrs by celltiter-blue viability assay; format: functional; in short: as §1
[14] = Growth inhibition of human MES-SA/MX2 cells after 72 hrs by celltiter-blue viability assay; format: functional; conditions: MX2, 72 h; in short: as §1
HCT-15 [15] = assay: Induction of DNA damage in human HCT15 cells assessed as H2AX phosphorylation after 1 hr by Western blot analysis; format: functional, cell-based
In short: (§2)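 In-cell Western for pSer139 H2AX after 1 h dosing. Cells at 10 000/well plated 24 h ahead, 0.1% DMSO final. Fixed in 4% paraformaldehyde, permeabilized, stained with anti-phospho-H2AX plus IR800CW secondary and DRAQ5. 800/700 nm ratio, duplicate or triplicate wells, normalized to 0.1% DMSO (0%) and 10 μM etoposide (100%).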

SW-620 [16] = assay: Induction of DNA damage in human SW620 cells assessed as H2AX phosphorylation after 1 hr by Western blot analysis; format: functional, cell-based; in short: as §2
HeLa [17] = assay: Induction of DNA damage in human HeLa cells assessed as H2AX phosphorylation after 1 hr by Western blot analysis; format: functional, cell-based; in short: as §2
HCT-15 [18] = assay: Growth inhibition of human HCT15 cells at 0.5 to 2 uM after 72 hrs by celltiter-blue viability assay in presence of CYP inhibitor ketoconazole; format: functional, cell-based
In short: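 HCT-15 cells exposed to 0.5, 1 or 2 μM test agent across a ketoconazole dose range, 0.1% DMSO final. Cell-Titer Blue read at 0 and 72 h. Growth normalized to DMSO controls at 0 h and 72 h.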

HCT-15 [19] = assay: Induction of DNA damage in human HCT15 cells assessed as H2AX phosphorylation after 4 hrs by Western blot analysis presence of CYP inhibitor ketoconazole; format: functional, cell-based
In short: (§3)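 Cells pretreated 1 h with 10 μM ketoconazole, then dosed 4 h. pSer139 H2AX measured by in-cell Western as 800/700 nm ratio (DRAQ5 normalization), scaled to 0.1% DMSO (0%) and 10 μM etoposide (100%). In SW620 cells, test agent at 10 μM with 20 μM camptothecin as comparator.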

Liver = assay: Induction of DNA damage in human liver microsomes assessed as conversion of supercoiled plasmid DNA to nicked DNA by at 100 nM by agarose gel electrophoresis in presence of NADPH generating system; format: functional; conditions: Microsome
In short: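 Supercoiled pLenti6 plasmid (120 μg/mL) incubated 4 h at 37 °C with compound (100 nM–1 μM, 1% DMSO) plus or minus human liver microsomes (0.25 mg/mL) and NADPH regenerating system (1.5 mM NADP, 12.5 mM G6P, 0.25 U/mL G6PDH, 100 mM phosphate pH 7.5, 5 mM MgCl2). Phenol/chloroform stop, DNA purified, 0.8% agarose gel for nicked versus supercoiled forms.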

SW-620 [20] = assay: Induction of DNA damage in human SW620 cells assessed as H2AX phosphorylation at 10 uM in presence of CYP inhibitor ketoconazole; format: functional, cell-based; in short: as §3
HCT-15 [21] = assay: Ratio of austocystin D GI50 to verapamil GI50 for MDR1 expressing human HCT15 cells; format: functional
MCF7 [22] = assay: Selectivity ratio of GI50 for human MCF7 cells over GI50 for human MES-SA cells; format: functional
MCF7 [23] = assay: Selectivity ratio of GI50 for human MCF7 cells over GI50 for human MCF10A cells
MCF-10A = assay: Growth inhibition of human MCF10A cells after 72 hrs by celltiter-blue viability assay relative to control; format: cell-based
In short: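 MCF10A seeded at 2500–10 000 cells/well 24 h before dosing. 3-fold serial dilutions, 0.1% DMSO final. Cell-Titer Blue read at 0 and 72 h. Growth normalized to DMSO controls at 0 h (0%) and 72 h (100%). Dose-response fitted by nonlinear regression.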

Sequence of ATP-dependent translocase ABCB1 (P08183 whole entry): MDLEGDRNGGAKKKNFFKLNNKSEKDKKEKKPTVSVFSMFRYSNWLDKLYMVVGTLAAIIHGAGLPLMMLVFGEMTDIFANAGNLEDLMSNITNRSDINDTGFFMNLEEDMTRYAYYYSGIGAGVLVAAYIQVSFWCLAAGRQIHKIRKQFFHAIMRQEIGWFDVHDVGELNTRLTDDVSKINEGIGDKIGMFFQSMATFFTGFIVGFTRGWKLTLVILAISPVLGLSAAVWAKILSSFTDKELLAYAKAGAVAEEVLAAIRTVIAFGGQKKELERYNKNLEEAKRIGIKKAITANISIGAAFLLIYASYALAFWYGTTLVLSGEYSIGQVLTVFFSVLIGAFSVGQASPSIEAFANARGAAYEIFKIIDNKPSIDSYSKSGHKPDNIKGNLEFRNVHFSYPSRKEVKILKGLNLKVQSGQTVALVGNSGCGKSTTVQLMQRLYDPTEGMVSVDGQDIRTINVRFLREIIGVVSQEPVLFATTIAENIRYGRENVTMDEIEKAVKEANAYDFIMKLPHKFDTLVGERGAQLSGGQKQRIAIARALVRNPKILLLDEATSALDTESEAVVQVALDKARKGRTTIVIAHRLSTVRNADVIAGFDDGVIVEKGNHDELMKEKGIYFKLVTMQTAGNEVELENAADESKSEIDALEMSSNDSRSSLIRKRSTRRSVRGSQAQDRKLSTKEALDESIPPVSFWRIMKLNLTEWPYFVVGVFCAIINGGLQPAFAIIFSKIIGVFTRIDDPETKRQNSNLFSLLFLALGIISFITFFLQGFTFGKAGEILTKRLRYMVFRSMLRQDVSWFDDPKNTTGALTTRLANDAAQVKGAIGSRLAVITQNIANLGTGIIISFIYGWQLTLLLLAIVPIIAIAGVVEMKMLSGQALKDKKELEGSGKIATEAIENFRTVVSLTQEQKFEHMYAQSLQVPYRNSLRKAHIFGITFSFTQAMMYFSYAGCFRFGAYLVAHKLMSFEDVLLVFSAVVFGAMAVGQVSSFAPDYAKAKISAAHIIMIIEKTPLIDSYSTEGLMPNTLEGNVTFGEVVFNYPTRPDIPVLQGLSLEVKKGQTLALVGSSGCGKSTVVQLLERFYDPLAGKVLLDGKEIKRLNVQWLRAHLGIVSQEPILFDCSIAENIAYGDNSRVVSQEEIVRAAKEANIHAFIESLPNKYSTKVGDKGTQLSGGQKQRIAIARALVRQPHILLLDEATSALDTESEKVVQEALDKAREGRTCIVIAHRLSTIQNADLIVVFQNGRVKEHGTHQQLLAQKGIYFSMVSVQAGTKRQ

CC(C)(O)CCc1ccc(O)c2c(=O)c3c(O)c4c(cc3oc12)O[C@H]1OCC[C@@]41O
growth inhibition (GI) (MCF7 [1]): inactive | Activity (MCF7 [2]): inactive

CC[C@@]1(O)C(=O)OCc2c1cc1n(c2=O)Cc2cc3ccccc3nc2-1
Activity (HCT-15 [3]): Dose-dependent effect

COc1ccc(CCN(C)CCCC(C#N)(c2ccc(OC)c(OC)c2)C(C)C)cc1OC (stereo not drawn)
Activity (HCT-15 [4]): Active

COc1cc2c(c3oc(=O)c4c(c13)CCC4=O)[C@@H]1C=CO[C@@H]1O2 [AFLATOXIN]
GI50 (MCF7 [5]): > 5 µM | GI50 at 72 h [6]: > 5 µM

CC(C)(O)CCc1ccc(O)c2c(=O)c3c(O)c4c(cc3oc12)O[C@H]1OC=C[C@@]41O [AUSTOCYSTIN D]
GI50 (MCF7 [5]; MCF7, 72 h): < 0.001 µM | GI50 [7]: 4.95 µM | GI50 (SR): 0.016 µM | GI50 (HeLa [8]): > 5 µM | GI50 (A549): > 5 µM | GI50 at 72 h [6]: 3.51 µM | GI50 at 72 h [9]: 4.25 µM | inhibition (INH) [10]: Active | GI50 (MDA-MB-231): 0.549 µM | GI50 (PC-3): 0.003 µM | GI50 (SW-620 [11]): 0.027 µM | GI50 (HCT-15 [12]): 0.042 µM | GI50 [13]: > 10 µM | GI50 [14]: 3.36 µM | Activity (HCT-15 [4]): Active | Activity (HCT-15 [15]): Active | Activity (SW-620 [16]): Active | Activity (HeLa [17]): Active | growth inhibition (GI) (HCT-15 [18]): inactive | Activity (HCT-15 [19]): inactive | Activity (Liver): Active | Activity (SW-620 [20]): inactive | RatioGI50 (HCT-15 [21]): >1000 | RatioGI50 (MCF7 [22]): >10000 | RatioGI50 (MCF7 [23]): >1000

COc1cccc2c1C(=O)c1c(O)c3c(c(O)c1C2=O)C[C@@](O)(C(=O)CO)C[C@@H]3O[C@H]1C[C@H](N)[C@H](O)[C@H](C)O1 [DOXORUBICIN]
GI50 (MCF7 [5]; MCF7, 72 h): > 5 µM | GI50 at 72 h [6]: > 5 µM | Activity (HCT-15 [3]): Dose-dependent effect | fold change (FC) (MCF-10A): 50

COc1cc([C@@H]2c3cc4c(cc3[C@@H](O[C@@H]3O[C@@H]5CO[C@@H](C)O[C@H]5[C@H](O)[C@H]3O)[C@H]3COC(=O)[C@H]23)OCO4)cc(OC)c1O [ETOPOSIDE]
GI50 (MCF7 [5]; MCF7, 72 h): > 5 µM | GI50 at 72 h [6]: > 5 µM | fold change (FC) (MCF-10A): 50
